Laboratory results taken from ChEMBL document CHEMBL5352422, “Development of l-Dopa-containing diketopiperazines as blood-brain barrier shuttle” (Eur J Med Chem, 2022).
Active and inactive are the calls of the source. No cut-off for these calls is given here.

Assays:
[1] = tested on: PC-12; assay: Upregulation of GSTA-2 expression in MPP+ induced rat PC-12 cells at 100 nM pretreated with compound for 24 hrs followed by MPP+ stimulation and measured after 6 hrs; assay type: functional, cell-based; settings: time 30.0 hrs
How it was run: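 PC12 cells pretreated 24 h with compound, then exposed to 25 μM MPP+ for 6 h. mRNA quantified by real-time PCR (95 °C 3 min, then 40 cycles of 95 °C 10 s and 62 °C 30 s), samples in triplicate. Values normalized to β-actin, expressed as 2^-ΔΔCt with untreated cells set to 1.0. n = 3.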

[2] = Stability of the compound in stimulated intestinal fluid at 40 mg/ml pancreatin by measuring observed rate constant measured upto 180 mins by HPLC analysis; assay type: ADME; settings: simulated gi fluid, 3 h
How it was run: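 USP simulated intestinal fluid containing pancreatin, in a 37 °C shaking water bath. Samples at 0, 60, 120 and 180 min were quenched with ice-cold acetonitrile containing 0.5% formic acid, centrifuged at 4 °C for 10 min, filtered and analyzed by HPLC. Means of three experiments ± SD.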

For `C#CCSC[C@H]1NC(=O)[C@H](Cc2ccc(OC(C)=O)c(OC(C)=O)c2)NC1=O`, the Activity [1] was “Active” and the Kobs [2] was 0.27 h⁻¹.
